Screening data deposited in PubChem BioAssay by Johns Hopkins Ion Channel Center.
RGS4 act – RGS4 potentiators or activators, primary screen, cell-based, HEK293 M3R inducible RGS4, calcium flux; actives 0.92% (n = 310,000); B-score at 10 µM; carbachol calcium flux Fluo4; active compounds read low;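 active = B-score of the integrated calcium signal more than 4 SD below the library mean, with starting fluorescence not abnormally high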;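 note: negative B-score means reduced calcium response which marks RGS4 activation or potentiation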
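System – HEK293 FlpIn-TREx cells, stable M3R, doxycycline-inducible RGS4 · Reagent – ECmax carbachol challenge · Times – compound preincubation 20 min at room temperature before agonist · Technique – Fluo4 fluorescence kinetic imaging of calcium · Measure – B score of integrated Fluo4 ratio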
MrgX1 PAM – positive allosteric modulators of MrgX1, primary screen, HEK293 cells, Fluo-4 calcium flux | AID 588675, 2011 | B-score at 10 µM | FDSS; active compounds read high | Mas-related G-protein coupled receptor member X1 (Homo sapiens), Q96LB2 | actives 0.63% (n = 310,000);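 active = plate-corrected calcium response at least 3 library SD above typical, normal starting fluorescence, not activating the receptor alone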;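 note: compound read alongside a low EC10 to EC30 dose of BAM8-22 agonist; peak minus trough fluorescence over baseline measured at the second addition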
Target sequence (Q96LB2 whole entry, looked up): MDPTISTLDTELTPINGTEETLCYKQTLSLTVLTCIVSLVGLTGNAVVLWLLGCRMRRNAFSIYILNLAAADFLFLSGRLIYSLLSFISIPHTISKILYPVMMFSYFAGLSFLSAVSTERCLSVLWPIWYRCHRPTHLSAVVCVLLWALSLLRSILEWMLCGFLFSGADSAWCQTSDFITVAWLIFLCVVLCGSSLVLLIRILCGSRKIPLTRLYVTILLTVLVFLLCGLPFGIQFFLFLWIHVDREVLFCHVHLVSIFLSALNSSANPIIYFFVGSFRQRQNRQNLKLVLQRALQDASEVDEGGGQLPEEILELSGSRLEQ
MrgX1 antag – antagonists of human MrgX1 receptor, primary screen, HEK293 cells, Fluo-4 calcium flux; B-score at 10 µM; BAM8-22 antagonism; active compounds read low; actives 1.3% (n = 310,000); AID 588676, 2011; Mas-related G-protein coupled receptor member X1 (Homo sapiens), Q96LB2;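 active = calcium-response B-score plate-corrected more than 3 library SD below zero, starting fluorescence within 5 deviations, no agonist response on first addition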;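 note: peak minus trough fluorescence over baseline after final BAM8-22 challenge near maximal dose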
MrgX1 ag – agonists of human MrgX1 receptor, primary screen, HEK293 cells, Fluo-4 calcium flux | Mas-related G-protein coupled receptor member X1 (Homo sapiens), Q96LB2 | actives 0.44% (n = 310,000) | AID 588627, 2011 | Fluo-4 calcium fluorescence, agonist mode; active compounds read high | B-score at 10 µM;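 active = calcium response B-score plate-corrected fluorescence ratio at least 3 library SD, with starting fluorescence B-score inside 5 SD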
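System: HEK293 cells stably expressing human MrgX1 receptor; Dosing: test compound in the initial addition of three; Schedule: overnight plating, then 30 min 37 °C plus 30 min room-temperature dye loading; Detection: kinetic calcium dye fluorescence, Fluo-4 NW; Controls: per-plate positive and negative controls for Z′ factor.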
RGS4 block – RGS4 inhibitors, primary screen, cell-based, HEK293 M3R inducible RGS4, calcium flux | Regulator of G-protein signaling 4 (Homo sapiens), P49798 | Fluo-4 calcium flux; active compounds read high; triggered by carbachol at its EC20 | B-score at 10 µM | actives 0.45% (n = 310,000);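 active = B-score, a plate-corrected calcium signal, over three deviations above library mean, with baseline fluorescence within five deviations of library mean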;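 note: RGS4 expression induced by doxycycline in cells with stable M3 receptor; B-score is computed from the integrated fluorescence ratio over baseline after carbachol; higher B-score means a larger calcium signal and so more RGS4 inhibition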
Target sequence (P49798 whole entry, looked up): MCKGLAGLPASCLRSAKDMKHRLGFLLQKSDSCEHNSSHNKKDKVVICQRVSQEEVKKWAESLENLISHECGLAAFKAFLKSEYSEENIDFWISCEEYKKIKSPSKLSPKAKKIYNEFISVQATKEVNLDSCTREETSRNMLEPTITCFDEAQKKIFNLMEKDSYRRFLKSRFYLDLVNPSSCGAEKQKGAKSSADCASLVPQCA
RGS4 block valid – enhanced carbachol calcium response, M3R/RGS4 cells, RGS4 inhibitor project, cell-based, validation screen, HEK293 M3R/RGS4, calcium flux; shares compounds with RGS4 block; actives 65% (n = 1,700); calcium response, % at 10 µM; carbachol calcium Fluo-4 fluorescence; carbachol added at its EC20; 0 = buffer wells, 100 = carbachol control;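 active = duplicate-averaged calcium response above the buffer-only control mean plus 5 SD of those controls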;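 note: integrated fluorescence ratio F max minus min over baseline F0; higher response in RGS4-induced cells means RGS4 inhibition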
M3R Ca ctr – carbachol calcium response in non-induced M3R cells, confirmation, counter-screen for RGS4 inhibitor project, cell-based, HEK293 M3R; actives 20% (n = 1,900); activity (percent), % at 10 µM; carbachol calcium Fluo-4; submaximal (EC20) carbachol stimulus; buffer wells 0%, carbachol control wells 100%; shares compounds with RGS4 block; call rule not given here;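 note: RGS4 induction absent so cells express M3R without RGS4; higher means more calcium signal and flags a non-specific hit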
M3R basal Ca ctr – signal in non-induced cells without carbachol, RGS4 inhibitor counter-screen; shares compounds with RGS4 block; HEK293 M3R/RGS4 non-induced, Fluo-4 calcium, no carbachol; normalised: buffer wells 0%, carbachol wells 100%; calcium response (agonist-mode artifact), % at 10 µM; actives 22% (n = 1,900);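 active = duplicate-averaged calcium rise in uninduced cells above buffer wells' mean plus 5 SD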
Of the large screens only hits and unclear results are named; the others gave an inactive call (follow-up assays come after a bar, where shown). Only some compounds are listed: those with a hit (about 3.5% of all), similar ones and a draw of the others.

CC1(C)Cc2ccccc2C(/C(=N\Nc2cccc(Cl)c2)C(N)=O)=N1	RGS4 block 6.6 | RGS4 block valid 16% | M3R Ca ctr inactive | M3R basal Ca ctr inactive
O=Cc1cn(-c2ccccc2)nc1-c1ccccc1	none
Nc1nc(Nc2ccccc2)nc2c1ncn2[C@@H]1O[C@H](CO)[C@@H](O)[C@H]1O	MrgX1 PAM 6.5, RGS4 block 6.2 | RGS4 block valid 24% | M3R Ca ctr inactive | M3R basal Ca ctr 357%
O=C1/C(=C/c2ccncc2)CCC/C1=C\c1ccncc1	RGS4 block 24 (no result: MrgX1 PAM, MrgX1 antag, MrgX1 ag) | RGS4 block valid 107% | M3R Ca ctr inactive | M3R basal Ca ctr inactive
Cc1nnc(NC(=O)CSc2nnc3ncccn23)s1	none
COc1cc(C(C)=O)ccc1OCc1cc(C(=O)N2CCSCC2)no1	none
CSc1nccc(NC(=O)c2cccc(Br)c2)n1	none
Nc1nc(Nc2ccccc2F)sc1C(=O)c1ccccc1	RGS4 block 6.52 | RGS4 block valid 28.0% | M3R Ca ctr inactive | M3R basal Ca ctr inactive
Brc1ccc(-c2c[n+]3c(n2-c2ccccc2)SCC3)cc1	none
Cc1ccsc1/C=N/NC(=S)NCc1ccccc1	none | M3R Ca ctr inactive | M3R basal Ca ctr inactive
COc1ccc(-n2nc(C(=O)NCC(=O)Nc3ccccn3)c3ccccc3c2=O)cc1Cl	none (no result: MrgX1 PAM, MrgX1 antag, MrgX1 ag)
O=C(CSc1nc2ccccc2s1)N/N=C/c1cc([N+](=O)[O-])ccc1O	none
N#Cc1c(-c2ccco2)cc(C2CC2)nc1N	RGS4 block 5 | RGS4 block valid 5.0% | M3R Ca ctr inactive | M3R basal Ca ctr inactive
NS(=O)(=O)c1ccc(S(=O)(=O)N(CCc2ccccc2)Cc2ccccn2)cc1	none
COc1cccc(/C=N/NC(=O)CSc2ccccc2C)c1O	RGS4 block 5.9 | RGS4 block valid 64% | M3R Ca ctr inactive | M3R basal Ca ctr inactive
Cc1cc(C)n(-c2cc(C(C)(C)C)nc3c(-c4ccccc4)cnn23)n1	none | M3R Ca ctr 32% | M3R basal Ca ctr inactive
Cc1cc(C(=O)N/N=C/c2ccc(N(C)C)o2)cs1	RGS4 block 8.7 | RGS4 block valid inactive | M3R Ca ctr inactive | M3R basal Ca ctr inactive
Oc1ccc(/C=N/n2cc(-c3ccccc3)[nH]c2=S)cc1	none
CSC1=NCCN1C(=O)COc1ccccc1	none
CC(=O)/C(=N/Nc1ccccc1)N1CCOCC1	none | RGS4 block valid inactive | M3R Ca ctr inactive | M3R basal Ca ctr inactive
O=C(OCc1nc2scc(-c3ccccc3)c2c(=O)[nH]1)c1cc(Cl)ccc1[N+](=O)[O-]	RGS4 block 6.2 | RGS4 block valid 24% | M3R Ca ctr inactive | M3R basal Ca ctr inactive
Cc1cc(C(=O)CN2C(=O)NC(c3ccccc3)(c3ccccc3)C2=O)c(C)n1Cc1ccco1	RGS4 block 7.5 | RGS4 block valid 17% | M3R Ca ctr inactive | M3R basal Ca ctr inactive
C=C1C(=O)[C@@]23[C@H](O)C[C@@H]4C(C)(C)CC[C@H](O)[C@@]4(C)[C@@H]2CC[C@@H]1[C@H]3O	RGS4 block 4.9 | RGS4 block valid inactive | M3R Ca ctr inactive | M3R basal Ca ctr inactive
CN(c1ccccc1)c1nc(N)c([N+](=O)[O-])c(Nc2ccccc2F)n1	none
COc1cc(Cl)c(NS(=O)(=O)c2cc3[nH]c(=O)c(=O)[nH]c3cc2C)c(OC)c1	none
O=C(Nc1cc(S(=O)(=O)Nc2ccc(Cl)cc2)ccc1N1CCCCC1)c1ccc(F)cc1Cl	none
CCOc1ccccc1N(C)C(=O)CCS(=O)(=O)c1ccc2c(c1)NC(=O)CO2	none
CCOC(=O)c1cnc2ccc(C(=O)OC)cc2c1NCCN1CCOCC1	none
CC(NC(=O)/C(C#N)=C/c1ccc(Cl)c([N+](=O)[O-])c1)c1ccccc1 (stereo unspecified)	MrgX1 PAM 8.9, RGS4 block 49 | RGS4 block valid 22% | M3R Ca ctr inactive | M3R basal Ca ctr 31%
Cc1cccc(OCC(=O)N/N=C\c2cn(C)c3ccccc23)c1	RGS4 block 7.3 | RGS4 block valid inactive | M3R Ca ctr inactive | M3R basal Ca ctr inactive
O=C(/C=C\NCC(=O)c1ccccc1)c1ccc2ccccc2c1	RGS4 block 6.5 | RGS4 block valid 16% | M3R Ca ctr 30% | M3R basal Ca ctr inactive
Nc1ncnc2c1ncn2[C@@H]1O[C@H](CO)[C@@H](O)[C@@H]1O	none
O=C1Nc2ccccc2C1=Nc1ccc(Br)cc1	none
CC(/C=C/c1ccccc1)=N/NC(=O)CCC(=O)Nc1ccccc1C	none
Cc1ccc(N=c2oc3cc(O)ccc3cc2C(N)=O)cc1	none | M3R Ca ctr inactive | M3R basal Ca ctr inactive
COc1ccccc1N1CCN(Cc2cn[nH]c2-c2ccc(F)cc2)CC1	none | RGS4 block valid inactive | M3R Ca ctr 50% | M3R basal Ca ctr inactive
O=C(Nc1ccccc1)C1=C(c2ccccc2)S(=O)(=O)CCS1(=O)=O	RGS4 block 23 (no result: MrgX1 PAM, MrgX1 antag, MrgX1 ag) | RGS4 block valid 47% | M3R Ca ctr inactive | M3R basal Ca ctr inactive
Cc1ccccc1C(=O)N1CCC(C(=O)Nc2ccc(S(=O)(=O)N3CCCCC3)cc2)CC1	none
Oc1c(Cl)cc(Cl)cc1/C=N/Nc1ncc(Br)cn1	none
COc1cccc(C2(O)CC(C(F)(F)F)=NN2C(=O)c2ccccn2)c1 (stereo unspecified)	none
Cc1ccc2cc(/C=N/NC(=O)c3ccccc3[N+](=O)[O-])c(Cl)nc2c1	none
CC(C)=CCc1c(O)cc2c(=O)c3ccc(O)cc3oc2c1O	RGS4 block 11 | RGS4 block valid 9.0% | M3R Ca ctr inactive | M3R basal Ca ctr inactive
